This note sets out measurements from PubChem BioAssay AID492975 (The Scripps Research Institute Molecular Screening Center, 2010).

The source made the active and inactive calls.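 How the source made its calls: active means inhibition above 50% of the malaria lysate aminopeptidase activity; inactive means inhibition of 50% or less.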

Sequence of Aspartyl aminopeptidase (Plasmodium falciparum (isolate 3D7)) (Q8I2J3 whole entry, looked up): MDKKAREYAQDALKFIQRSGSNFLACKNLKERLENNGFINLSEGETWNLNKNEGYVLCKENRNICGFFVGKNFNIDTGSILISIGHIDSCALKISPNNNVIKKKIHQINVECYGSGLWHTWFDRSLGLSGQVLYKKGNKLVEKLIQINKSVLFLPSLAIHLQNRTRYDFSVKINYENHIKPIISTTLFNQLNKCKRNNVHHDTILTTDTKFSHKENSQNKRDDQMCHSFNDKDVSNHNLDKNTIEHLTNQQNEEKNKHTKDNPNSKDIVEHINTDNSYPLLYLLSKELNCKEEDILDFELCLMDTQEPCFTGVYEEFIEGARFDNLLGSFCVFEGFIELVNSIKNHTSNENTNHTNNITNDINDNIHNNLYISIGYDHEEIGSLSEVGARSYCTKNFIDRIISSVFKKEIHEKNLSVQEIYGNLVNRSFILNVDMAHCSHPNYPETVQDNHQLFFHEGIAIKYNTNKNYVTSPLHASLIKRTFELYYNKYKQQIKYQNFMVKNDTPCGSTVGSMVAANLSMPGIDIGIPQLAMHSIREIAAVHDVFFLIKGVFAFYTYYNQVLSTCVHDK

In the experiment the target is Aspartyl aminopeptidase (Plasmodium falciparum (isolate 3D7)) (UniProt Q8I2J3). As to the kind of experiment: PfM18AAP inhibition in parasite lysate, late-stage follow-up, cell lysate, fluorescence, malaria cell lysate, powder samples (AID 492975). The note with it: P. falciparum lysate, H-Glu-NHMec fluorogenic substrate; at 5 µM; hits give high values. Put shortly:
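medium = Tris-HCl 25 mM, pH 7.5 | assay system = Plasmodium falciparum cell lysate with native PfM18 aspartyl aminopeptidase | signal = Per-minute kinetic AMC fluorescence, ex 370 nm, em 460 nm | controls = uninhibited lysate wells as high, lysate-free wells as background | timing = 10 min pre-incubation, 30 min reading | probe or stimulus = 50 µM H-Glu-NHMec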
In the case of `COc1ccc(Cl)cc1NC(=O)Nn1cnnc1`, the inhibition was 21% (inactive).
In the case of `Cc1ccc([N+](=O)[O-])cc1-c1[nH]c(-c2ccc(O)c(O)c2)nc1-c1ccccc1`, the inhibition is 92%.
Consider `Cc1cc(C)cc(C(=O)n2cnnc2N)c1`, for which the inhibition is 11% (inactive).
Take `O=C(CSc1nn(-c2ccccc2)c(=S)s1)Nn1cnnc1`: the inhibition was 9% (inactive).
Regarding `CC1(C)CC(=O)c2c(oc3cc(O)c(O)cc23)C1`, the inhibition was 85%.
Regarding `O=C(CSc1nc2ccccc2c(=O)[nH]1)c1ccc(O)c(O)c1`, the inhibition was 79%.
With `O=C(CNC(=O)c1ccccc1)NCCc1ccc(O)c(O)c1`, the inhibition was 94%.
With `COc1cccc2c(SCC(=O)N/N=C/c3ccc(O)c(O)c3)cc(C)nc12`, the inhibition is 80%.
With `CN1CCc2cccc3c2[C@@H]1Cc1ccc(O)c(O)c1-3`, the inhibition was 84%.
For `COc1cccc(-c2cc(C(=O)Nn3cnnc3)c3ccccc3n2)c1`, the inhibition is 0% (inactive).
For `Cc1nc2ccccn2c1C(=O)NNC(=O)Nc1ccccc1`, the inhibition is 53%.
In the case of `O=C(Nn1cnnc1)c1ccccc1-c1ccccc1` it was 10% (inactive); in that of `Oc1ccc(-c2cn3ccccc3n2)cc1O`, 94%.
For the molecule `CCc1ccccc1NC(=S)Nn1cnnc1`, the inhibition is 14% (inactive).
Turning to `COc1cc(Br)cc(/C=N/c2ncn[nH]2)c1O`, the inhibition is 0% (inactive).
For `CC1(C)CC2(CC(c3ccccc3F)c3ccc(O)c(O)c3O2)NC(=S)N1` (stereo not given), the inhibition was 89%.
As to `COC(=O)CN(n1cnnc1)S(=O)(=O)c1ccccc1`, the inhibition is 0% (inactive).
On to `CC1=NNC(=O)/C1=C\c1cn(-c2ccccc2)nc1-c1ccc(F)cc1`, for which the inhibition was 68%.
`Cc1ccc(NC(=S)Nn2cnnc2)c(C)c1`: the inhibition was 7% (inactive).
In the case of `CCN(CC)S(=O)(=O)c1ccc(C(=O)Nn2cnnc2)cc1`, the inhibition was 31% (inactive).
As for `Br/C(C=Nn1cnnc1)=C\c1ccccc1`, the inhibition is 14% (inactive).
For `O=[N+]([O-])c1cc([N+](=O)[O-])c2cccnc2c1Oc1ccccc1O`, the inhibition was 85%.
With `O=C(Nc1cccc(Cl)c1Cl)Nn1cnnc1`, the inhibition was 26% (inactive).
As for `COc1cc([N+](=O)[O-])ccc1NC(=O)Nn1cnnc1`, the inhibition was 0% (inactive).
In the case of `CCC(C)c1ccc(O)c(N)c1` (stereo not given) it was 95%.
For `O=c1[nH]c(=S)[nH]c(O)c1/C=C1\C=c2ccccc2=N1`, the inhibition was 41% (inactive).
In the case of `Oc1ccc(-c2csc(-c3cccnc3)n2)cc1O` it was 99%.
For the molecule `CCOC(=O)C1=C(CS(=O)(=O)c2ccc(F)cc2)NC(=O)NC1c1ccc(O)c(O)c1` (stereo not given), the inhibition was 90%.
With `Cc1cc(C)n2c(=S)[nH]nc2n1`, the inhibition was 74%.
As to `COc1ccc(C(=O)n2cnnc2N)cc1`, the inhibition was 12% (inactive).
On to `O=c1[nH]c(CSc2ncn[nH]2)nc2ccccc12`, for which the inhibition is 15% (inactive).
On to `O=c1c2c([N+](=O)[O-])cc([N+](=O)[O-])cc2sn1Cc1ccccc1`, for which the inhibition was 94%.
For `Cc1cccc(NC(=S)Nn2cnnc2)c1C`, the inhibition is 12% (inactive).
Take `S=C(Nc1cc(Cl)ccc1Cl)Nn1cnnc1`: the inhibition is 20% (inactive).
Take `Oc1cc(O)c2c(c1)O[C@H](c1ccc(O)c(O)c1)[C@H](O)C2`: the inhibition was 89%.
For the molecule `O=c1c(O)c(-c2ccc(O)c(O)c2)oc2cc(O)cc(O)c12`, the inhibition was 80%.
As for `O=C(Nn1cnnc1)c1csc2ccccc12`, the inhibition is 5% (inactive).
In the case of `O=C(NC(=S)Nn1cnnc1)c1ccccc1Br` it was 14% (inactive); in that of `O=C(O)c1ccc(O)c(O)c1`, 94%.
For `O=C(Nc1ccc(Br)cc1Cl)Nn1cnnc1`, the inhibition was 28% (inactive).
Regarding `COc1ccc2nc(C)cc(SCC(=O)N/N=C/c3ccc(O)c(O)c3)c2c1`, the inhibition is 83%.
For `O=C(CSc1ncn[nH]1)Nc1nc(-c2ccccc2)ns1`, the inhibition is 12% (inactive).
Turning to `Oc1ccc(/C=C/c2cc(O)cc(O)c2)cc1`, the inhibition is 66%.
Regarding `Nc1nncn1C(=O)CCCOc1ccc(Cl)cc1Cl`, the inhibition is 3% (inactive).
Take `O=C(O)CSc1ncn[nH]1`: the inhibition was 66%.
In the case of `COc1ccc(NC(=O)NNC(=O)CCc2ccc(O)c(O)c2)cc1OC`, the inhibition was 86%.
Turning to `Oc1ccc(-c2csc(-c3ccccc3)n2)cc1O`, the inhibition was 94%.
As to `O=C(Nc1ccc(Cl)c(Cl)c1)Nn1cnnc1`, the inhibition is 84%.
As to `Cc1ccc(-n2c(O)c(/C=N/n3cnnc3)c3ccccc3c2=O)cc1`, the inhibition is 12% (inactive).
In the case of `O=C(O)c1cn[nH]c1-n1cnnn1` it was 7% (inactive); in that of `Cc1c(Cl)cccc1NC(=O)Nn1cnnc1`, 10% (inactive).
As for `CC(C)n1c(SCC(=O)Nc2nncs2)nnc1-c1ccco1`, the inhibition was 11% (inactive).
In the case of `O=S(=O)(Nn1cnnc1)c1ccccc1` it was 2% (inactive); in that of `Cc1cc(=O)[nH]c(SCC(=O)c2ccc(O)c(O)c2)n1`, 61%; in that of `OC(Cn1cnnc1)c1ccccc1` (stereo not given), 12% (inactive).
For `COC(=O)CN(n1cnnc1)S(=O)(=O)c1ccc(C)cc1`, the inhibition is 6% (inactive).
With `Cc1ccc(Cl)cc1NC(=S)Nn1cnnc1`, the inhibition was 16% (inactive).
On to `Cc1nc(-c2ccc(O)c(O)c2)cs1`, for which the inhibition is 95%.
As for `O=C(CSc1ncn[nH]1)OCN1C(=O)c2ccccc2C1=O`, the inhibition was 49% (inactive).
For the molecule `NCCc1ccc(O)c(O)c1`, the inhibition was 70%.
